In ChEMBL document CHEMBL3407447, “Probing the molecular and structural elements of ligands binding to the active site versus an allosteric pocket of the human farnesyl pyrophosphate synthase” (Bioorg Med Chem Lett, 2015):
Active and inactive are the calls of the source. The calls are words filed in the database; no cut-off is given here.

The compounds below were run against T1, Farnesyl pyrophosphate synthase (Homo sapiens, UniProt P14324) (assay: Inhibition of human FPPS). Conditions: not given.
T1 sequence (P14324 whole entry): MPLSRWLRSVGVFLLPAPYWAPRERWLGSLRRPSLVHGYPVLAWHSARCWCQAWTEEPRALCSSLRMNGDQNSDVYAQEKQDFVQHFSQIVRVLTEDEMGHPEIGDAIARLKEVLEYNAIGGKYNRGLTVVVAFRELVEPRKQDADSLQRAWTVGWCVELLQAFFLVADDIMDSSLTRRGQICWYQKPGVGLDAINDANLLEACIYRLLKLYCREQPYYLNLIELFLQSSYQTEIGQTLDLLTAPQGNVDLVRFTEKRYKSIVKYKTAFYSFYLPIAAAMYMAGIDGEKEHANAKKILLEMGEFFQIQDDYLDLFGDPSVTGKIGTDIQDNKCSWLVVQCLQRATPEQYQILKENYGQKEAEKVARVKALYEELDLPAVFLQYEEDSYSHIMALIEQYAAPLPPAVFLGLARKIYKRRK

Question: Which IC50 does the source give for `CC(C)C(C)c1[nH]c2ccc(-c3ccccc3)cc2c1CC(P(=O)(O)O)P(=O)(O)O` (centres undefined) here?
Answer: The IC50 was 1100 nM.

These compounds were tested against T2, Farnesyl pyrophosphate synthase (Homo sapiens) (UniProt P14324) (assay: Inhibition of human FPPS at 10 uM). Conditions: not given.
T2 sequence (whole entry): T1 sequence (P14324 whole entry)
Method in brief: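 Single fixed-concentration screen in the human FPPS enzyme inhibition assay, run alongside two known bisphosphonate inhibitors as positive controls.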

Question: How did the inhibition turn out when `Cc1c(CC(P(=O)(O)O)P(=O)(O)O)c2ccccc2n1C` was run?
Answer: The inhibition was “Active”.

Question: For `CC(C)n1cc(CC(P(=O)(O)O)P(=O)(O)O)c2ccccc21`, which inhibition is on record?
Answer: The inhibition was “Active”.

Question: `CC(c1[nH]c2ccccc2c1CC(P(=O)(O)O)P(=O)(O)O)C1CCCC1` (centres undefined) was tested. Which inhibition did it give?
Answer: The inhibition was “Active”.

Question: With `Cn1c(NCC(P(=O)(O)O)P(=O)(O)O)nc2ncccc21` as the compound, how does the inhibition read?
Answer: The inhibition was “Active”.

Question: Which inhibition does the source give for `Cc1[nH]c2ccccc2c1CC(P(=O)(O)O)P(=O)(O)O` here?
Answer: The inhibition was “Active”.

Question: With `CC(C)C(C)c1[nH]c2ccc(-c3ccccc3)cc2c1CC(P(=O)(O)O)P(=O)(O)O` (centres undefined) as the compound, how does the inhibition read?
Answer: The inhibition was “Active”.

Question: How did the inhibition turn out when `Cn1c(NCC(P(=O)(O)O)P(=O)(O)O)nc2cccnc21` was run?
Answer: The inhibition was “inactive”.

Question: For `CC(C)(C)c1[nH]c2ccccc2c1CC(P(=O)(O)O)P(=O)(O)O`, which inhibition is on record?
Answer: The inhibition was “Active”.

Question: How did the inhibition turn out when `Cn1cc(CC(P(=O)(O)O)P(=O)(O)O)c2ccccc21` was run?
Answer: The inhibition was “Active”.

Question: Which inhibition does the source give for `CCn1cc(CC(P(=O)(O)O)P(=O)(O)O)c2ccccc21` here?
Answer: Its inhibition is “Active”.

Question: With `CC(C)C(C)c1[nH]c2ccccc2c1CC(P(=O)(O)O)P(=O)(O)O` (centres undefined) as the compound, how does the inhibition read?
Answer: Its inhibition is “Active”.

The compounds below were run on Rattus norvegicus (assay: Reduction in hypercalcemia in sc dosed rat). Conditions: read-out: MED.
Assay type: functional

Question: How did the minimal effective dose turn out when `O.O=P(O)(O)C(O)(Cn1ccnc1)P(=O)(O)O` [ZOLEDRONIC ACID] was run?
Answer: Its minimal effective dose is 0.03 mg/kg.

Question: How did the minimal effective dose turn out when `O=P(O)(O)C(O)(Cc1cnc2ccccn12)P(=O)(O)O` [MINODRONIC ACID] was run?
Answer: The minimal effective dose was 0.03 mg/kg.
